Test system: Male Wistar rats
Test: DEN model of hepatic fibrosis and inflammation, body weight and liver histology
Type: in vivo, rat
Settings: for collagen proportional area (CPA), Sirius Red: weekly 100 mg/kg i.p.
Summary of the method: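 Male Wistar rats (190–220 g at start) got weekly i.p. DEN 100 mg/kg in PBS for 4 weeks, or PBS only as controls, and were sampled 1 or 7 days after the last dose. Formalin-fixed, paraffin-embedded 5 μm liver sections were stained with H&E, Sirius Red, and fibrin antibody (1:25). A pathologist scored modified Ishak HAI; CPA was the % Sirius Red area. Values are mean ± standard error, compared by t-test.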

## CCN(CC)N=O [DEN, diethylnitrosamine]
1 day post DEN
  HAI score for inflammation (0 – 4): 3.54 ± 0.14
  fibrin immunostaining, area stained: 3.56 ± 1.35
  fibrosis Ishak score (0 – 6): 3.62 ± 0.31
  collagen proportional area (CPA), Sirius Red: 3.14 ± 1.27%
7 days post DEN
  HAI score for inflammation (0 – 4): 1.61 ± 0.16
  fibrin immunostaining, area stained: 1.02 ± 0.58
  fibrosis Ishak score (0 – 6): 3.82 ± 0.25
  collagen proportional area (CPA), Sirius Red: 3.30 ± 0.65%

From PMC7935409 (Investigative radiology, 2020)
